This note sets out measurements from ChEMBL document CHEMBL4351031, “The development of 2-acetylphenol-donepezil hybrids as multifunctional agents for the treatment of Alzheimer's disease” (Bioorg Med Chem Lett, 2019).

One data set addresses Acetylcholinesterase (Electrophorus electricus, UniProt O42275). The data set can be described thus: Inhibition of electric eel AChE using acetylthiocholine iodide incubated for 15 mins as substrate by Ellman's method. A general note: DTNB colorimetry detects thiols as they appear.
Another data set has as its target Cholinesterase (Equus caballus, UniProt P81908). Put plainly: Inhibition of equine serum BuChE using S-butyrylthiocholine chloride as substrate incubated for 15 mins by Ellman's method. An outline of the steps:
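Modified Ellman method using equine serum BuChE. […] Values are the mean of three independent experiments, each run in triplicate, with SD.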

Data set [1] concerns the target T1, Amine oxidase [flavin-containing] B (Homo sapiens, UniProt P27338).
T1 sequence (P27338 whole entry): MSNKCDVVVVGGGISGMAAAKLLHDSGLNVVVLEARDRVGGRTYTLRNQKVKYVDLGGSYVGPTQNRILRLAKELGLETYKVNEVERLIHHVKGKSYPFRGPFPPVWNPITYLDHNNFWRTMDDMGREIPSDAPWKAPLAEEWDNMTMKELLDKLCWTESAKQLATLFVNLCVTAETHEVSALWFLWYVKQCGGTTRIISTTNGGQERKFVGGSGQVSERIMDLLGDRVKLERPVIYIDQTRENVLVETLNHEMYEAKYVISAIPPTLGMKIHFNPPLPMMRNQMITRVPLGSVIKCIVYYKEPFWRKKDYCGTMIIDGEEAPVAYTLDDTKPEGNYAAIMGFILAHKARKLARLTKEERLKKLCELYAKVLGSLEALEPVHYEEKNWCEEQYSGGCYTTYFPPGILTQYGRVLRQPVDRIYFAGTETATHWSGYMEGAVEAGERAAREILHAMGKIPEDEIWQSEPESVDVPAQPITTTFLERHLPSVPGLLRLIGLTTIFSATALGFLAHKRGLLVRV
Put plainly: Inhibition of human recombinant MAO-B using kynuramine as substrate measured after 30 mins by fluorimetric assay.

The next data set has as its target T2, MAO-A (Homo sapiens, UniProt P21397).
T2 sequence (P21397 whole entry): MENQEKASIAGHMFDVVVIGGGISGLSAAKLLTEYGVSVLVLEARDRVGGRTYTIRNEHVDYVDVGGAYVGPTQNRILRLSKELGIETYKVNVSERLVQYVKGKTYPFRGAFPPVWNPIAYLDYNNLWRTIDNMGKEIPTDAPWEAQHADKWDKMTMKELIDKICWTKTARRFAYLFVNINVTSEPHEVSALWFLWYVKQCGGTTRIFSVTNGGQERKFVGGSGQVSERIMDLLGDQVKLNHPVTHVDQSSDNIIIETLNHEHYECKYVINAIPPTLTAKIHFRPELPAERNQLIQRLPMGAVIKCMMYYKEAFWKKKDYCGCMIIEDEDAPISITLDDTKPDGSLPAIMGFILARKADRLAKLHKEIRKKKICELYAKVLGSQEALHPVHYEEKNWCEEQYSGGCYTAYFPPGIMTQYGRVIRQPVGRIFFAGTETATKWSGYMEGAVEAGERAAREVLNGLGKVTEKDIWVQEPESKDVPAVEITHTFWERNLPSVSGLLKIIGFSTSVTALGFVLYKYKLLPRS
The data set can be described thus: Inhibition of human recombinant MAO-A using kynuramine as substrate at 10 uM measured after 30 mins by fluorimetric assay relative to control. The following applies: probe kynuramine.

Data set [2] in a line: Selectivity index, ratio of IC50 for equine serum BuChE using S-butyrylthiocholine chloride as substrate to IC50 for electric eel AChE using acetylthiocholine iodide as substrate by Ellman's method. An outline of the steps: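 Selectivity index is IC50(eqBuChE)/IC50(EeAChE). Both IC50s come from the modified Ellman method, using Electrophorus electricus AChE and equine serum BuChE. Each IC50 is the mean of three independent experiments, each run in triplicate.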

For data set [3], the target named is Cholinesterase (Equus caballus) (UniProt P81908). The data set can be described thus: Inhibition of equine serum BuChE using S-butyrylthiocholine chloride as substrate at 50 uM incubated for 15 mins by Ellman's method relative to control.

A value given as a limit tells only on which side of the number the result lay.

Chain of Acetylcholinesterase (O42275 whole entry): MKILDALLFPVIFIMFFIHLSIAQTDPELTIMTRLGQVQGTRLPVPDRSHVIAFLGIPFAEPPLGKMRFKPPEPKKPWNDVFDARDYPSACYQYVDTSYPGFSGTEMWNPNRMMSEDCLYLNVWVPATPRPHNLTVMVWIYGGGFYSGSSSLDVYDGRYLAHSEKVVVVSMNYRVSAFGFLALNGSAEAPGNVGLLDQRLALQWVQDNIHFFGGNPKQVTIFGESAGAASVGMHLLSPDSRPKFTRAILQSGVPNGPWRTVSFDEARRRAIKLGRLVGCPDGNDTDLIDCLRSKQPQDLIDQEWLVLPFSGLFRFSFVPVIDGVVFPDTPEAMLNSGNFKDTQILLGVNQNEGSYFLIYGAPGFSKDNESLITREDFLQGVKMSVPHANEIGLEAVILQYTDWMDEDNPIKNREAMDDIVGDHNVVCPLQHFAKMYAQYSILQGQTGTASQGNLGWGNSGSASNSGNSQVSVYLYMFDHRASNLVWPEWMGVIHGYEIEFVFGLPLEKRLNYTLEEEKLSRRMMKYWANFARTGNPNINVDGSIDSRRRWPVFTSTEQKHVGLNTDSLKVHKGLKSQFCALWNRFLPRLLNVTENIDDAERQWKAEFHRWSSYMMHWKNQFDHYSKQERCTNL
Chain of Cholinesterase (P81908 whole entry): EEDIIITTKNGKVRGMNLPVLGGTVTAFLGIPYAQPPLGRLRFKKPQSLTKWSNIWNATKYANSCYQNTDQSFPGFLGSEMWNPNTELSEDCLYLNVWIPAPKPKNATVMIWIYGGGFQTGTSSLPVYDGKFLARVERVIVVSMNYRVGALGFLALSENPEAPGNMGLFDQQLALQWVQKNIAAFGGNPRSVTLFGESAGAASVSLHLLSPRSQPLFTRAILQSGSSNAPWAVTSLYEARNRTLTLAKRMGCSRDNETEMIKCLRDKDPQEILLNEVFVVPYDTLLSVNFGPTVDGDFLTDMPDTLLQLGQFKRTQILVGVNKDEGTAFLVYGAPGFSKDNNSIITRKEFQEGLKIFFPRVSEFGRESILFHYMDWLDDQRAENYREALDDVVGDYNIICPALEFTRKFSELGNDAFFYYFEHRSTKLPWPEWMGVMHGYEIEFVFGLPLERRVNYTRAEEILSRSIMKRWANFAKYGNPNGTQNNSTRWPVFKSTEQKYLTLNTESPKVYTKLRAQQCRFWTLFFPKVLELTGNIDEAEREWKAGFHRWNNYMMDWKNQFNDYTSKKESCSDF
Chain of Cholinesterase (Equus caballus) (P81908 whole entry): as above

Take `COc1cc2c(cc1OC)CN(CCCCOc1ccc(C(C)=O)c(O)c1)CC2`: the results for the IC50 (against Acetylcholinesterase; against Cholinesterase; in data set [1]) were 15.9 µM, 56.4 µM and 15.7 µM, respectively. For the same compound, at MAO-A, the inhibition (usually the share of the control response that was lost under treatment) at 0.5 h, 10 µM is less than 10%. For the same compound, the Ratio IC50 in data set [2] was 3.5.
`CC(=O)c1ccc(OCCCCCCCCCCCCN2CCC(Cc3ccccc3)CC2)cc1O`: the IC50 (in general, the concentration needed to halve the response being measured) is 9.5 µM at Acetylcholinesterase and 25.8 µM in data set [1]. In data set [3], this compound registered an inhibition of less than 5%. Also, at MAO-A, the inhibition at 0.5 h, 10 µM is less than 10%.
The matching figures for `CC(=O)c1ccc(OCCCCCCCCCCN2CCC(Cc3ccccc3)CC2)cc1O`: 9.2 µM, 21.6 µM, 13.8% and less than 10%.
As to `CC(=O)c1ccc(OCCCCCCCCCCN2CCC(c3ccccc3)CC2)cc1O`, the figures for the IC50 (at Acetylcholinesterase; in data set [1]) were 18.4 µM and 14.2 µM, respectively. Also, the inhibition in data set [3] came to 0.8%. Further, the inhibition at 0.5 h, 10 µM at MAO-A is less than 10%.
On to `CCN(CCCOc1ccc(C(C)=O)c(O)c1)Cc1ccccc1`, for which the IC50 against Acetylcholinesterase was determined as 7.2 µM; against Cholinesterase it was 18.7 µM; in data set [1], 14.9 µM. Moreover, at MAO-A, the inhibition at 0.5 h, 10 µM is less than 10%. In addition, the Ratio IC50 in data set [2] was found to be 2.6.
Turning to `CCN(CC)CCOc1ccc(C(C)=O)c(O)c1`, the figures for the IC50 (against Acetylcholinesterase; in data set [1]) were 35.2 µM and 11.7 µM, respectively. Besides, in data set [3], the inhibition was less than 5%. Moreover, at MAO-A, the inhibition at 0.5 h, 10 µM was less than 10%.
Regarding `CC(=O)c1ccc(OCCCN2CCc3ccccc3C2)cc1O`, the values for the IC50 (against Acetylcholinesterase; in data set [1]) were 8.9 µM and 16.7 µM, respectively. The inhibition in data set [3] is less than 5%. For the same compound, on MAO-A, the inhibition at 0.5 h, 10 µM is less than 10%.
Consider `CCN(CC)CCCCOc1ccc(C(C)=O)c(O)c1`, for which the IC50 at Acetylcholinesterase was 20.9 µM; in data set [1] it was 22.2 µM. Besides, the inhibition in data set [3] was less than 5%. In addition, the inhibition at 0.5 h, 10 µM at MAO-A is less than 10%.
Regarding `COc1cc2c(cc1OC)CN(CCCOc1ccc(C(C)=O)c(O)c1)CC2`, the IC50 at Acetylcholinesterase came to 10.1 µM; against Cholinesterase, 57.9 µM; in data set [1], 13.8 µM. Besides, the inhibition at 0.5 h, 10 µM at MAO-A was 8.1%. For the same compound, the Ratio IC50 in data set [2] came to 5.7.
As for `CCN(CCOc1ccc(C(C)=O)c(O)c1)Cc1ccccc1`, the results for the IC50 (against Acetylcholinesterase; in data set [1]) were 18.9 µM and 13.8 µM, respectively. The same compound yielded an inhibition in data set [3] of less than 5%. For the same compound, at MAO-A, the inhibition at 0.5 h, 10 µM is less than 10%.
As for `CCN(CC)CCCCCCOc1ccc(C(C)=O)c(O)c1`, the IC50 against Acetylcholinesterase was found to be 16.3 µM; in data set [1], 22.1 µM. Further, in data set [3], the inhibition was less than 5%. For the same compound, at MAO-A, the inhibition at 0.5 h, 10 µM is less than 10%.
Regarding `CC(=O)c1ccc(OCCN2CCC(Cc3ccccc3)CC2)cc1O`, the IC50 came to 16.5 µM against Acetylcholinesterase and 22.8 µM in data set [1]. Moreover, the inhibition in data set [3] was less than 5%. Also, on MAO-A, the inhibition at 0.5 h, 10 µM is less than 10%.
Consider `CC(=O)c1ccc(OCCCCN2CCC(Cc3ccccc3)CC2)cc1O`, for which the IC50 at Acetylcholinesterase was found to be 8.9 µM; in data set [1], 13.5 µM. For the same compound, the inhibition in data set [3] was less than 5%. For the same compound, the inhibition at 0.5 h, 10 µM at MAO-A was less than 10%.
Consider `CC(=O)c1ccc(OCCCCCCCCCN2CCc3ccccc3C2)cc1O`, for which the IC50 against Acetylcholinesterase came out at 11.6 µM; in data set [1] it was 19.4 µM. For the same compound, the inhibition in data set [3] was less than 5%. The inhibition at 0.5 h, 10 µM on MAO-A was less than 10%.
Take `CCN(CC)CCCOc1ccc(C(C)=O)c(O)c1`: the IC50 at Acetylcholinesterase came out at 26.7 µM; in data set [1], 16.1 µM. Also, the inhibition in data set [3] is less than 5%. Also, the inhibition at 0.5 h, 10 µM at MAO-A is less than 10%.
The matching figures for `CC(=O)c1ccc(OCCCCCN2CCc3ccccc3C2)cc1O`: 7.5 µM, 15.2 µM, less than 5% and less than 10%.
On to `CC(=O)c1ccc(OCCCCCN2CCC(Cc3ccccc3)CC2)cc1O`, for which the results for the IC50 (on Acetylcholinesterase; in data set [1]) were 8.2 µM and 20.8 µM, respectively. The compound also gave an inhibition in data set [3] of less than 5%. Also, the inhibition at 0.5 h, 10 µM on MAO-A is less than 10%.
Turning to `CC(=O)c1ccc(OCCCCCCCCCN2CCC(Cc3ccccc3)CC2)cc1O`, the IC50 was found to be 8.5 µM against Acetylcholinesterase and 27.9 µM in data set [1]. For the same compound, the inhibition in data set [3] was less than 5%. Moreover, on MAO-A, the inhibition at 0.5 h, 10 µM was less than 10%.
